Data published in ChEMBL document CHEMBL2029219, “Synthesis, biological evaluation, and molecular modeling of natural and unnatural flavonoidal alkaloids, inhibitors of kinases” (J Med Chem, 2012).

Key:
[1] = target: Cyclin-dependent kinase 5/CDK5 activator 1 (Homo sapiens, UniProt Q00535); assay: Inhibition of human recombinant CDK5/p25 using [gamma 33P]ATP after 30 mins by scintillation counting; format: protein-complex assay
How it was run: (§1)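 Native starfish M-phase oocyte CDK1/cyclin B, or recombinant human CDK5/p25, in buffer A pH 7.5 with heparin and BSA. Stopped on P81 paper, washed in 1% phosphoric acid, counted by scintillation. Blank subtracted; % of maximal activity; DMSO dilution controls.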

[2] = target: Glycogen synthase kinase-3 (Sus scrofa, UniProt B2LUN4+I6LNT8); assay: Inhibition of porcine brain GSK3alpha/beta using GS1 as substrate
How it was run: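 Native GSK-3α/β purified from porcine brain, assayed as for CDK1. Buffer A pH 7.5 with heparin and BSA, 30 °C, 15 μM [γ-33P]ATP, phosphorylated GS-1 peptide as substrate. Read by P81 paper capture and scintillation counting. Activity as % of uninhibited control after blank subtraction.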

[3] = target: Dual specificity protein kinase CLK1 (Mus musculus, UniProt P22518); assay: Inhibition of GST-tagged mouse recombinant CLK1 expressed in Escherichia coli using GRSRSRSRSRSR as substrate
[4] = target: Dual specificity tyrosine-phosphorylation-regulated kinase 1A (Rattus norvegicus, UniProt Q63470); assay: Inhibition of GST-tagged rat recombinant DYRK1A expressed in Escherichia coli using KKISGRLSPIMTEQ as substrate
[5] = Inhibition of starfish oocyte CDK1/cyclin B using [gamma 33P]ATP after 30 mins by scintillation counting; set-up: species or system Asteroidea
How it was run: as §1, with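 “BSA. Substrate histone H1 25 μg with 15 μM [γ-33P]ATP, 30 min at 30 °C.” for “BSA.”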

Dual specificity protein kinase CLK1, sequence (P22518 whole entry): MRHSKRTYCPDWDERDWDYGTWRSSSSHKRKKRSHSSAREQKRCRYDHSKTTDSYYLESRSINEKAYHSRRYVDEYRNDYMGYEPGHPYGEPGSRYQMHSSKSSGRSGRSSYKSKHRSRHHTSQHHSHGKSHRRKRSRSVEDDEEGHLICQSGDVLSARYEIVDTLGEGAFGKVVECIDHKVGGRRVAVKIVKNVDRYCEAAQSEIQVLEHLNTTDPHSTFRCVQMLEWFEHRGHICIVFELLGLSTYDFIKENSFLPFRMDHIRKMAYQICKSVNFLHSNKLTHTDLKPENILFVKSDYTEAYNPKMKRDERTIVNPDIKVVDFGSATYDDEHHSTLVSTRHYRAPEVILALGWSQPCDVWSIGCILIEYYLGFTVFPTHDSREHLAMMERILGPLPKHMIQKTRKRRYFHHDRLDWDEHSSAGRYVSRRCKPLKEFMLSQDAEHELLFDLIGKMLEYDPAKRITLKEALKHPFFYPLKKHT
Cyclin-dependent kinase 5/CDK5 activator 1, sequence (Q00535 whole entry): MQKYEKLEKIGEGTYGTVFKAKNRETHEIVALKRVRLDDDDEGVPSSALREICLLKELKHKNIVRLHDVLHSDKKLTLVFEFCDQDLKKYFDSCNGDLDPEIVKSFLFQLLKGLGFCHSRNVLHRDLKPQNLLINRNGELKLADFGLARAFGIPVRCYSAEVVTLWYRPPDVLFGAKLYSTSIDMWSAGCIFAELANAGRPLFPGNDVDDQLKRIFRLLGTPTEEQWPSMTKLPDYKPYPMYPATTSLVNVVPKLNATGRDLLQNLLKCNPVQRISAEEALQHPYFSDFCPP
Cyclin-dependent kinase 5/CDK5 activator 1, sequence (Q15078 whole entry, further chain): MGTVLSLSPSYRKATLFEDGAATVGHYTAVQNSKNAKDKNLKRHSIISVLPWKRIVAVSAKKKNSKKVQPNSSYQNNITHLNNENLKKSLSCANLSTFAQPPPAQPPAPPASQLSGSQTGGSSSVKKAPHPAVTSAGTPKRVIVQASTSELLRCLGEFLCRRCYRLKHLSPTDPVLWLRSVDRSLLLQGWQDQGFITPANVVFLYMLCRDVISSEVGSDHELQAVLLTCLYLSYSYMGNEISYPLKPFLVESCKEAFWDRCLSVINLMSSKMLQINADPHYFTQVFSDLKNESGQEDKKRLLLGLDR

Row | Compound | IC50 [1] | IC50 [2] | IC50 [3] | IC50 [4] | IC50 [5]
1 | CCCCC[C@@H](NC)c1c(O)cc(O)c2c(=O)cc(-c3ccccc3)oc12 | 270 nM | 4100 nM | > 10000 nM | > 10000 nM | 520 nM
2 | CN1CCC[C@H]1c1c(O)cc(O)c2c(=O)cc(-c3ccccc3)oc12 | 40 nM | 720 nM | 670 nM | > 10000 nM | –
3 | CN1CCC[C@@H]1c1c(O)cc(O)c2c(=O)cc(-c3ccccc3)oc12 | 570 nM | 2600 nM | 7400 nM | > 10000 nM | 390 nM
4 | CCCCCC(NC)c1c(O)cc(O)c2c(=O)cc(-c3ccccc3)oc12 (racemic) | 520 nM | 5200 nM | > 10000 nM | > 10000 nM | 1100 nM
5 | CN1CC[C@H](c2c(O)cc(O)c3c(=O)cc(-c4ccccc4Cl)oc23)[C@H](O)C1 (single isomer, unassigned) [ALVOCIDIB] | – | 360 nM | – | – | 90 nM
6 | CCCCC[C@H](NC)c1c(O)cc(O)c2c(=O)cc(-c3ccccc3)oc12 | 2100 nM | > 10000 nM | > 10000 nM | > 10000 nM | 5400 nM

More lines, main results first:

Row | IC50 [1] | IC50 [2] | IC50 [3] | IC50 [4] | Compound | IC50 [5]
7 | 1100 nM | > 10000 nM | > 10000 nM | > 10000 nM | O=c1cc(-c2ccccc2)oc2c(C3CCCN3)c(O)cc(O)c12 (racemic) | 1600 nM
8 | 950 nM | >= 10 uM | > 10000 nM | > 10000 nM | CN1CCCC[C@@H]1c1c(O)cc(O)c2c(=O)cc(-c3ccccc3)oc12 | 1100 nM
9 | 50 nM | 1600 nM | 2100 nM | > 10000 nM | CN1CCCC[C@H]1c1c(O)cc(O)c2c(=O)cc(-c3ccccc3)oc12 | 30 nM
10 | > 10000 nM | > 10000 nM | > 10000 nM | > 10000 nM | COc1cc(O)c(C2CCCCN2C)c2oc(-c3ccccc3)cc(=O)c12 (stereo unspecified) [BUCHENAVIANINE] | > 10000 nM
11 | 1700 nM | 5100 nM | 8500 nM | > 10000 nM | CN1CCCCC1c1c(O)cc(O)c2c(=O)cc(-c3ccccc3)oc12 (racemic) | 90 nM
12 | 5500 nM | > 10000 nM | > 10000 nM | > 10000 nM | O=c1cc(-c2ccccc2)oc2c(C3CCCCN3)c(O)cc(O)c12 (racemic) | 5000 nM
13 | 90 nM | 1300 nM | 1600 nM | > 10000 nM | CN1CCCC1c1c(O)cc(O)c2c(=O)cc(-c3ccccc3)oc12 (racemic) | 50 nM
14 | > 10000 nM | > 10000 nM | > 10000 nM | > 10000 nM | COc1cc(O)c(C2CCCCN2)c2oc(-c3ccccc3)cc(=O)c12 (stereo unspecified) | > 10000 nM
